Experimental data taken from ChEMBL document CHEMBL4351001, “2-Aminoimidazole-based antagonists of the 5-HT6 receptor - A new concept in aminergic GPCR ligand design” (Eur J Med Chem, 2019).
The source made the active and inactive calls. No cut-off for these calls is given here.

Key:
Rattus norvegicus = assay: Reversal of scopolamine induced cognitive impairment in Sprague-Dawley rat assessed increase in discrimination index at 0.3 mg/kg, po cotreated with 0.3 mg/kg of donepezil pre treated for 2 hrs followed by scopolamine addition further treated for 30 mins and measured after 1 hr by novel object recognition test; format: functional, organism-based
Summary of the method: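 Male Sprague–Dawley rats (~250 g); open-field habituation 5 min 24 h before test. Compounds p.o. 120 min and scopolamine 1.25 mg/kg i.p. 30 min before 3-min familiarization trial; 3-min recognition trial 1 h later. Exploration video-tracked; discrimination index computed; one-way ANOVA with Newman–Keuls; n = 9–10 per group; mean ± SEM.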

D(2) dopamine receptor = D(2) dopamine receptor (Homo sapiens, UniProt P14416); assay: Displacement of [3H]-methylspiperone from human D2 long receptor expressed in HEK293 cells measured after 1 hr by liquid scintillation counter method; format: cell-based
Summary of the method: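 HEK293 membranes stably expressing human D2L receptor, incubated 1 h at 37°C, then filtered and retained radioactivity counted; (+)-butaclamol 1 μM defines nonspecific binding. Tested in triplicate at 7–8 concentrations (10⁻¹¹–10⁻⁴ M); Ki via Cheng-Prusoff, averaged over at least two independent experiments.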

[1] = molecular target: T1, Alpha-1A adrenergic receptor (Rattus norvegicus) (UniProt P43140); assay: Displacement of [3H] prazosin from rat alpha 1A adrenergic receptor at 10^-6 M measured after 60 mins by scintillation counter method relative to control
T1 sequence (whole entry): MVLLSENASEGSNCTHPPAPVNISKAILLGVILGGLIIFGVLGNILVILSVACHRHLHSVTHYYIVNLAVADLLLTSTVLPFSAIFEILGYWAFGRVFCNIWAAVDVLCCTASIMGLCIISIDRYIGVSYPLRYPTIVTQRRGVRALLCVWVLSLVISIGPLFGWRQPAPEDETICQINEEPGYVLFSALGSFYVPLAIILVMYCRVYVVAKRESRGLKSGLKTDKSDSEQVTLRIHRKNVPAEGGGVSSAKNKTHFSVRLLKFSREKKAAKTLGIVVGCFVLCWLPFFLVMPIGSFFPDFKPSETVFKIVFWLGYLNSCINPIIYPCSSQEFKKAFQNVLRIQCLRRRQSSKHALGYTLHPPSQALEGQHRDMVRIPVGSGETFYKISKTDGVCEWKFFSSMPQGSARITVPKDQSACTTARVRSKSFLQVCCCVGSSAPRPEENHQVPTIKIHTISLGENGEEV

[2] = molecular target: 5-hydroxytryptamine receptor 6 (Homo sapiens, UniProt P50406); assay: Displacement of [3H]LSD from human 5HT6 receptor expressed in HEK293 cells measured after 1 hr by liquid scintillation counter method; format: cell-based
[3] = molecular target: 5-hydroxytryptamine receptor 2A (Homo sapiens, UniProt P28223); assay: Displacement of [3H]ketanserin from human 5HT2A receptor expressed in CHOK1 cells incubated for 1 hr by liquid scintillation counter method; format: cell-based; conditions: read-out: Ki
[4] = molecular target: Histamine H1 receptor (Homo sapiens) (UniProt P35367); assay: Agonist activity at human recombinant H1 histamine receptor at 10^-5 M relative to control
Cytochrome P450 2D6 = Cytochrome P450 2D6 (Homo sapiens, UniProt P10635); assay: Inhibition of human recombinant CYP2D6 expressed in Escherichia coli at 6.4 uM using luciferin ME-EGE as substrate preincubated for 5 mins followed by NADPH addition measured after 45 mins by P450-Glo luminescence assay; format: ADME; conditions: recombinant enzyme, 0.75 h
Summary of the method: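 P450-Glo luminescent assays: enzyme, proluciferin and compound (final 0.01–25 μM) preincubated 5 min, reaction started with NADPH regeneration system; incubated at room temperature 30 min (CYP3A4) or 45 min (CYP2D6).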

Cytochrome P450 3A4 = Cytochrome P450 3A4 (Homo sapiens, UniProt P08684); assay: Inhibition of human recombinant CYP3A4 expressed in Escherichia coli at […] using luciferin PFBE as substrate preincubated for 5 mins followed by NADPH addition measured after 30 mins by P450-Glo luminescence assay; format: ADME; conditions: recombinant enzyme, 0.5 h
in vitro = conditions: rat, microsomes
[5] = molecular target: T2, 5-hydroxytryptamine receptor 2C (Homo sapiens) (UniProt P28335); assay: Displacement of [3H]mesulergine from human recombinant 5HT2C serotonin receptor at 10^-6M incubated for 120 mins by scintillation counter method relative to control
T2 sequence (whole entry): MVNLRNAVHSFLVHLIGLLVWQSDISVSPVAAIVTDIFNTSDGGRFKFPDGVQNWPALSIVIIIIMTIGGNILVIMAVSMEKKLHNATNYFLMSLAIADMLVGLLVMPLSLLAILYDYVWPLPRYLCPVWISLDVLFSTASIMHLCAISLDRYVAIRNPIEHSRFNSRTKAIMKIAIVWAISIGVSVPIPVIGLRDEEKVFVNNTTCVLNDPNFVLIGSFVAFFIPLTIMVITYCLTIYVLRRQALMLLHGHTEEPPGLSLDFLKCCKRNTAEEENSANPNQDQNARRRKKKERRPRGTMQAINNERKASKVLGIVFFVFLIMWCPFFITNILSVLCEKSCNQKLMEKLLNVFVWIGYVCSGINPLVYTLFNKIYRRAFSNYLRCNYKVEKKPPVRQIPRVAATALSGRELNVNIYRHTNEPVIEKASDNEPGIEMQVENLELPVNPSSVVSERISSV

[6] = Mutagenicity in Salmonella typhimurium TA100 at up to 10 uM measured after 90 mins by Ames test; format: toxicity; conditions: salmonella enterica subsp. enterica serovar typhimurium
Summary of the method: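 Ames microplate fluctuation with S. typhimurium TA100; bacteria exposed to 1 and 10 μM compound 90 min at 37°C in limited-histidine medium, then distributed into histidine-free indicator medium, 72 h at 37°C. Revertant growth scored by colour change (absorbance 420 nm); NQNO 0.5 μM positive control; alert at ≥2.0-fold over baseline and binomial B ≥0.99.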

[7] = molecular target: 5-hydroxytryptamine receptor 7 (Homo sapiens, UniProt P34969); assay: Displacement of [3H]-5-CT from human 5HT7 receptor expressed in HEK293 cells measured after 1 hr by liquid scintillation counter method; format: cell-based; conditions: read-out: Ki
Chain of 5-hydroxytryptamine receptor 7 (P34969 whole entry): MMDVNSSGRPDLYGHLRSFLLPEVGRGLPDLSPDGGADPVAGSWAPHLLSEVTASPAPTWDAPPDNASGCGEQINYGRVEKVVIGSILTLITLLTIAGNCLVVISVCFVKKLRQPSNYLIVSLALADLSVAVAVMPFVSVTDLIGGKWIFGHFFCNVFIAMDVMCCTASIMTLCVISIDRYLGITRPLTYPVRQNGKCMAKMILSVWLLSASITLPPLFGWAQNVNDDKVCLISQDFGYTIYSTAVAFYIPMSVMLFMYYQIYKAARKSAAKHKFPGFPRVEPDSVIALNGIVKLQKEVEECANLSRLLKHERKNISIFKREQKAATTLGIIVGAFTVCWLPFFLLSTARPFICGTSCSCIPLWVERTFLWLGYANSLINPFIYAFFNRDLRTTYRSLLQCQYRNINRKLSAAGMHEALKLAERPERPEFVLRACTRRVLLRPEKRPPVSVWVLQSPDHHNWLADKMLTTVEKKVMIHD

Chain of Cytochrome P450 2D6 (P10635 whole entry): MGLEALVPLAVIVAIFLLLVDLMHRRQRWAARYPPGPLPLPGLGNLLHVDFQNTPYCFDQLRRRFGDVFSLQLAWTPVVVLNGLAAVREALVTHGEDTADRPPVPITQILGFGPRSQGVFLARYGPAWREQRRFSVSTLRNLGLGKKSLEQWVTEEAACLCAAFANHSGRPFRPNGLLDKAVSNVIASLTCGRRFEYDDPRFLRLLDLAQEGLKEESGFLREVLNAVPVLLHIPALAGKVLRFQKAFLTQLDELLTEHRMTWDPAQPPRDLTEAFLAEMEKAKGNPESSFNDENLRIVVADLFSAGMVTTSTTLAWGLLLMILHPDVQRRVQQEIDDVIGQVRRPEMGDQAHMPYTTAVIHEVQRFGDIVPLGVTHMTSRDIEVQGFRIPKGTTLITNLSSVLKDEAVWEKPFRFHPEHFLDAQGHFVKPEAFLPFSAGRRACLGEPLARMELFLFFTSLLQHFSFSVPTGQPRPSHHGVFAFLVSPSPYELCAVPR
Chain of 5-hydroxytryptamine receptor 2A (P28223 whole entry): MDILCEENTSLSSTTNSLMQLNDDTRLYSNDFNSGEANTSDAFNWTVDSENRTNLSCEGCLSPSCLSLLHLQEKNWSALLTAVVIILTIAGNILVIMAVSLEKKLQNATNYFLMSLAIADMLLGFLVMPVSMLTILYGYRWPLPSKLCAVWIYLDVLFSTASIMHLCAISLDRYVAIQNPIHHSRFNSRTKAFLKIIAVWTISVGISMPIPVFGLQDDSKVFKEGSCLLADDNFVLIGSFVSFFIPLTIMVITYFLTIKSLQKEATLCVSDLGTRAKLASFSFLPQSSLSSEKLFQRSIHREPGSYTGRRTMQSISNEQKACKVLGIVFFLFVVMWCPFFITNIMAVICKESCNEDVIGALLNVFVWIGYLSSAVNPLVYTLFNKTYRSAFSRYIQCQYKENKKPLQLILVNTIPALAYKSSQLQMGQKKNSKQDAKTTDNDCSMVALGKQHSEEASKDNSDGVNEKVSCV
Chain of Histamine H1 receptor (Homo sapiens) (P35367 whole entry): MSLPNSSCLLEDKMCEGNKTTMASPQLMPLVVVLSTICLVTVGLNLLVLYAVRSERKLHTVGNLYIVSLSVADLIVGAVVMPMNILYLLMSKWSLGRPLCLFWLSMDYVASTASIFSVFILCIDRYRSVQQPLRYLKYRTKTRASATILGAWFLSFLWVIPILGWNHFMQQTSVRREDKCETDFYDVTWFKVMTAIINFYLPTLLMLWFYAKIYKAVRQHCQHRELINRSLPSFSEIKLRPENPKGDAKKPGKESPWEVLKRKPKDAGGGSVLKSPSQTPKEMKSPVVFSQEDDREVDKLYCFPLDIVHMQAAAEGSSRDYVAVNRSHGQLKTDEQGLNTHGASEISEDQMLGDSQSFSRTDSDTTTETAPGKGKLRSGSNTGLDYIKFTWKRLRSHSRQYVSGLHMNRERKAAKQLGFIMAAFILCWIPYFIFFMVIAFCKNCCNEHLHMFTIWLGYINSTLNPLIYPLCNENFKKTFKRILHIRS
Chain of D(2) dopamine receptor (P14416 whole entry): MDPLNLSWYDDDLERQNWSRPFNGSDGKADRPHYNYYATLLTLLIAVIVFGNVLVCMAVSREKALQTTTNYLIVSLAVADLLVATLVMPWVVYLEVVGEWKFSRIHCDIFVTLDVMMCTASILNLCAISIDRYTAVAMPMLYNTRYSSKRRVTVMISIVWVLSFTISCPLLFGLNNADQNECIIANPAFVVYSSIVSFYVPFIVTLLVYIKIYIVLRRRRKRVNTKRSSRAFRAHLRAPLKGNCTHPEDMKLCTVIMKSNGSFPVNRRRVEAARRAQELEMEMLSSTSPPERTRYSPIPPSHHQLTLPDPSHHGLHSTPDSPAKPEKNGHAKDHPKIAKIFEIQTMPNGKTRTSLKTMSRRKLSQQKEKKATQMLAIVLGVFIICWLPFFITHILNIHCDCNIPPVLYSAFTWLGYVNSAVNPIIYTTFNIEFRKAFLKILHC
Chain of 5-hydroxytryptamine receptor 6 (P50406 whole entry): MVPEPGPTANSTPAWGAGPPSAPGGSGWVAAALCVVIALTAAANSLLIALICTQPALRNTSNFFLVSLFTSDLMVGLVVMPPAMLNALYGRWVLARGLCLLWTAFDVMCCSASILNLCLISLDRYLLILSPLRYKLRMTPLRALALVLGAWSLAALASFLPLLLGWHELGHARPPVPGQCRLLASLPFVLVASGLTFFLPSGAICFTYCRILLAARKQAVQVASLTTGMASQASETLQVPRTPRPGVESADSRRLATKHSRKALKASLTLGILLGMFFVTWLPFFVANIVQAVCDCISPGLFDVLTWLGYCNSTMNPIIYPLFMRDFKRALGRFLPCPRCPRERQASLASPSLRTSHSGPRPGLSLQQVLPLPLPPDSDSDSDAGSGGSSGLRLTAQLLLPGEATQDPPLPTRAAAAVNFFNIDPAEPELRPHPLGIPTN
Chain of Cytochrome P450 3A4 (P08684 whole entry): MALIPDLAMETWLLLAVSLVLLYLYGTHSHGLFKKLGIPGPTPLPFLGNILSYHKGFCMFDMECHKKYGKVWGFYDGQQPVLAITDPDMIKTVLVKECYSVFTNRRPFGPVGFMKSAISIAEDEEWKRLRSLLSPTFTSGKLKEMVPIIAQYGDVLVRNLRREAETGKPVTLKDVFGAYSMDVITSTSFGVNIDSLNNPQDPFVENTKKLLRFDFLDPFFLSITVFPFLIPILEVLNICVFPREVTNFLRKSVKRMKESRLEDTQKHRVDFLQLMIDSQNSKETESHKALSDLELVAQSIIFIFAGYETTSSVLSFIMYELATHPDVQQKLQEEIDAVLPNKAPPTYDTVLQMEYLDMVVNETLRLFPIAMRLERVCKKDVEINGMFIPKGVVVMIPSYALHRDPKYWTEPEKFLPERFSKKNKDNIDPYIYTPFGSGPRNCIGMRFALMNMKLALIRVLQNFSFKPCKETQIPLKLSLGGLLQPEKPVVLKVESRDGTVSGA

In the case of `Cc1nc(N)[nH]c1-c1cn(S(=O)(=O)c2cccc3ccccc23)c2ccccc12.Cl`, the Activity (Rattus norvegicus) is reported as “Active”, the Ki (D(2) dopamine receptor) is reported as 1170 nM and the inhibition [1] is reported as 10.7%. The Ki [2] was 8 nM, the Ki [3] was 490 nM and the Activity [4] was -1.3%. The “inhibition (INH)” value (Cytochrome P450 2D6) was “Active”, the INH (Cytochrome P450 3A4) was “Active” and the half-life (in vitro) was 23 min. The inhibition [5] was 52.7%, the Activity [6] was “Non-Toxic” and the Ki [7] was 2510 nM.
